Test results as given in ChEMBL document CHEMBL3098078, “Design, Synthesis, and Antiviral Evaluation of Chimeric Inhibitors of HIV Reverse Transcriptase” (ACS Med Chem Lett, 2013).
Activity calls are given as the source filed them. The rule behind the calls is not given here.

How the values were obtained:
[1] = target: Human immunodeficiency virus type 1 reverse transcriptase (Human immunodeficiency virus 1) (UniProt Q72547); assay: Ratio of d4T IC50 to compound IC50 for HIV-1 6His-tagged reverse transcriptase p66/p51
[2] = target: Human immunodeficiency virus type 1 reverse transcriptase (Human immunodeficiency virus 1, UniProt Q72547); assay: Inhibition of HIV-1 6His-tagged reverse transcriptase p66/p51-mediated TTP incorporation into D23/D36 primer/template preincubated for 15 mins followed by D23/D36 primer/template and TTP addition measured after 15 mins by PAGE analysis
Outline: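 Steady-state competition assay measuring inhibition of HIV-1 RT-catalysed TTP incorporation opposite template A into radiolabeled D23/D36 primer/template. Products are resolved on gel across increasing inhibitor concentrations, with a reference NNRTI positive control at 250 nM. Percent RT activity loss is plotted against inhibitor concentration to derive IC50.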

[3] = target: Human immunodeficiency virus type 1 reverse transcriptase (Human immunodeficiency virus 1) (UniProt Q72547); assay: Binding affinity to HIV-1 6His-tagged reverse transcriptase p66/p51 assessed as compound incorporation into D23/D36 primer/template at 50 uM after 60 mins by PAGE analysis
Outline: (§1)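 Single-turnover incorporation by HIV-1 RT of the chimeric triphosphate as substrate, using radiolabeled D23/D36 primer/template (template base pairs with TTP). Reactions are sampled at a 0 time point, and a negative control lacks Mg2+. Products are resolved by gel electrophoresis to detect an elongated primer band. A mispaired D23/D36B primer/template (dC opposite template dGMP) serves as a comparison.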

[4] = target: Human immunodeficiency virus type 1 reverse transcriptase (Human immunodeficiency virus 1) (UniProt Q72547); assay: Binding affinity to HIV-1 6His-tagged reverse transcriptase p66/p51 assessed as compound incorporation into D23/D36 primer/template at 50 uM after 60 mins by PAGE analysis in presence of MgCl2; outline: as §1
[5] = Selectivity index, ratio of CC50 for human MT2 cells to EC50 for HIV1 3B; assay type: toxicity, cell-based; conditions: read-out: Ratio CC50/EC50
[6] = tested on: Human immunodeficiency virus 1; assay: Ratio of d4T EC50 to compound EC50 for HIV1 3B infected in human MT2 cells; assay type: functional
MT2 = assay: (§2) Cytotoxicity against human MT2 cells after 5 days by MTT assay; assay type: cell-based; conditions: mt2, 120 h
Outline: (§3)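 MT-2 cells infected with HIV-1 IIIB are read by MTT assay following a previously published protocol. Inhibition of viral replication gives EC50, and the cytotoxicity read-out gives CC50.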

[7] = tested on: Human immunodeficiency virus 1; assay: Antiviral activity against HIV1 3B infected in human MT2 cells after 5 days by MTT assay; assay type: functional, organism-based
Outline: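 HIV-1 IIIB replication in MT-2 cell culture, with MTT read-out following a previously published protocol. The nucleoside form was tested. d4T and ddC (NRTI) and TMC120 (NNRTI) were run alongside as positive controls.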

[8] = as §2; assay type: cell-based; conditions: MT2 cells; outline: as §3

SMILES	Ratio IC50 [1]	IC50 [2]	Activity [4]	selectivity ratio [5]	Ratio EC50 [6]	CC50 at 120 h [8]	further results
Cc1cc(C#CCCCCCCCC(=O)NCc2cn([C@H]3C[C@H](O)[C@@H](COP(=O)(O)OP(=O)(O)OP(=O)(O)O)O3)c(=O)[nH]c2=O)cc(C)c1Oc1ccnc(Nc2ccc(C#N)cc2)n1	2000	6 nM	Active	–	–	–	Activity [3]: inactive
Cc1cc(C#CCCCCCCCC(=O)NCc2cn([C@H]3C[C@H](O)[C@@H](CO)O3)c(=O)[nH]c2=O)cc(C)c1Oc1ccnc(Nc2ccc(C#N)cc2)n1	–	–	–	18	30	–	–
Cc1cc(C#CCCCCCCCC(=O)NCc2cn([C@H]3C[C@H](O)[C@@H](CO[PH](=O)O)O3)c(=O)[nH]c2=O)cc(C)c1Oc1ccnc(Nc2ccc(C#N)cc2)n1	3000	4.3 nM	inactive	27	16	–	Activity (MT2): Toxic; Activity [7]: Active
Cc1cn([C@H]2C=C[C@@H](CO)O2)c(=O)[nH]c1=O [STAVUDINE]	–	–	–	–	–	2200 nM	EC50 ([7]; Human immunodeficiency virus 1, 3B, MT2, 120 h): 3600 nM
Nc1ccn([C@H]2CC[C@@H](CO)O2)c(=O)n1 [ZALCITABINE]	–	–	–	–	–	4000 nM	–
Cc1cc(C)c(Nc2ccnc(Nc3ccc(C#N)cc3)n2)c(C)c1 [DAPIVIRINE]	–	–	–	–	–	1900 nM	–
